According to ChEMBL document CHEMBL4819032, “Structure-based design of highly selective 2,4,5-trisubstituted pyrimidine CDK9 inhibitors as anti-cancer agents” (Eur J Med Chem, 2021):
The source made the active and inactive calls.

Legend:
CDK2/Cyclin A2 = CDK2/Cyclin A2 (Homo sapiens, UniProt P24941); experiment: Inhibition of recombinant human full length CDK2/Cyclin A using histone H1 as substrate incubated for 40 mins in presence of [gamma-33P]-ATP by scintillation counting method; format: protein-complex assay
Homo sapiens = species on record: Homo sapiens; experiment: Selectivity index, ratio of Ki for inhibition of recombinant human full length CDK2/Cyclin A to Ki for inhibition of recombinant human full length CDK9/Cyclin T1
Summary of the method: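 Ratio of apparent Ki values for the two CDK/cyclin complexes. Each Ki is derived from an IC50 (10-point radiometric dose-response, ATP at Km(app)) using the kinase's Km(ATP). The selectivity index is defined as Ki(CDK2)/Ki(CDK9).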

[1] = biological target: Cyclin-dependent kinase 7/ cyclin H (Homo sapiens, UniProt P50613); experiment: Inhibition of recombinant human full length CDK7/Cyclin H using peptide as substrate incubated for 40 mins in presence of [gamma-33P]-ATP by scintillation counting method; format: protein-complex assay
Cyclin-dependent kinase 7/ cyclin H, sequence (P51946 whole entry): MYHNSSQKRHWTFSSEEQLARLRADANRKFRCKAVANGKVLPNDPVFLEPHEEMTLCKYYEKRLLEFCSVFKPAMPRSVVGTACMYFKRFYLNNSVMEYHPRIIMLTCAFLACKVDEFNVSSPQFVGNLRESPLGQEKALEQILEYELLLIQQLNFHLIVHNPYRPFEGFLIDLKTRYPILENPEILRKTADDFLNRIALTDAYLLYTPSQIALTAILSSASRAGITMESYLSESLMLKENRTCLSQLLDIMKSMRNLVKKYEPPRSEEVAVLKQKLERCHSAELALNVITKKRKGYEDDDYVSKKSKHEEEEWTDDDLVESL
Cyclin-dependent kinase 7/ cyclin H, sequence (P50613 whole entry): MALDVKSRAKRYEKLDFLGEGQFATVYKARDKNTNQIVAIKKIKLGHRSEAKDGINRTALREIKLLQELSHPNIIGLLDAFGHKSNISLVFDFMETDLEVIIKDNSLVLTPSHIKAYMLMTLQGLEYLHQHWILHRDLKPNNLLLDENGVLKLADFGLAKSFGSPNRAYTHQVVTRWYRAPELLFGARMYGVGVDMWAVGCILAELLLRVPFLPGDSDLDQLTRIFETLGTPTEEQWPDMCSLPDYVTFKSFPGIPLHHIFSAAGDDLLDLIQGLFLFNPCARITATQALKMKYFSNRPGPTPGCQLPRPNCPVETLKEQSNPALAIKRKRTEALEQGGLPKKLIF
Summary of the method: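 Radiometric kinase assay with ATP at each kinase's Km(app). IC50 values come from 10-point dose-response curves, and apparent Ki is calculated from IC50 and the kinase's Km(ATP).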

[2] = biological target: Mitogen-activated protein kinase kinase kinase 9 (Homo sapiens) (UniProt P80192); experiment: Inhibition of recombinant human full length MLK1 (134 to 414 residues)using casein as substrate incubated for 40 mins by scintillation counting method
Mitogen-activated protein kinase kinase kinase 9 (Homo sapiens), sequence (P80192 whole entry, looked up, the tested form may be a part): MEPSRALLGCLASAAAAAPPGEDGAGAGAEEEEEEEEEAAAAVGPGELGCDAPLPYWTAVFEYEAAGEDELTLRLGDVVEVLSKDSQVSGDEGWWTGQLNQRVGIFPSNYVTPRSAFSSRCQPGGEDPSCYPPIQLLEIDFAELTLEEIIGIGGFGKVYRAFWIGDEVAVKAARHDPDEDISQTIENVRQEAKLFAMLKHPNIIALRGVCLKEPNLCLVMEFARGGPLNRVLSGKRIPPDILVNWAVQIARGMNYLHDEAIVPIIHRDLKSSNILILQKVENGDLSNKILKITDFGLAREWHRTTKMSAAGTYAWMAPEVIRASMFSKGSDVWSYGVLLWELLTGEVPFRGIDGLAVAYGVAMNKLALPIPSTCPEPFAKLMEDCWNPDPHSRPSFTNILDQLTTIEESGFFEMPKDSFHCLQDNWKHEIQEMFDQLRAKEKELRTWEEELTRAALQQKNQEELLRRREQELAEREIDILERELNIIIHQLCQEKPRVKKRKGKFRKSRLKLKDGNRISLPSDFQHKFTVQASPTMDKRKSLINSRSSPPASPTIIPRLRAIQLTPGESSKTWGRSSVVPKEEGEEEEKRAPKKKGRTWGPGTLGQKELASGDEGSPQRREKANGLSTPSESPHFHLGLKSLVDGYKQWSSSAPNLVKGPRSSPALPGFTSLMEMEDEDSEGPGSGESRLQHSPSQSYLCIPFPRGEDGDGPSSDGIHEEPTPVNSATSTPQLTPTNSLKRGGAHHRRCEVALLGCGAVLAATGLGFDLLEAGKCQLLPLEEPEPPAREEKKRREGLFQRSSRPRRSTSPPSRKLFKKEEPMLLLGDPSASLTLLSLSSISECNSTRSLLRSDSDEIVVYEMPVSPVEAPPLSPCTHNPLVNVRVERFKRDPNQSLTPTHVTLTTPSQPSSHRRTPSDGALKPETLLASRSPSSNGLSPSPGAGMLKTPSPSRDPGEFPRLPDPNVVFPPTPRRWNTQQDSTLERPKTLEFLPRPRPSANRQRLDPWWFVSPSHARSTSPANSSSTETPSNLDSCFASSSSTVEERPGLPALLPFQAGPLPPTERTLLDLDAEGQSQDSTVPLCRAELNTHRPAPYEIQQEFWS
Summary of the method: (§1)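 The 60-kinase diversity panel was run as a radiometric assay with ATP at each kinase's Km(app). Compound was tested at one fixed concentration across all kinases.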

[3] = biological target: T1, Serine/threonine-protein kinase Nek2 (Homo sapiens) (UniProt P51955); experiment: Inhibition of recombinant human full length NEK2 using myelin basic protein as substrate incubated for 40 mins by scintillation counting method; summary of the method: as §1
T1 sequence (whole entry): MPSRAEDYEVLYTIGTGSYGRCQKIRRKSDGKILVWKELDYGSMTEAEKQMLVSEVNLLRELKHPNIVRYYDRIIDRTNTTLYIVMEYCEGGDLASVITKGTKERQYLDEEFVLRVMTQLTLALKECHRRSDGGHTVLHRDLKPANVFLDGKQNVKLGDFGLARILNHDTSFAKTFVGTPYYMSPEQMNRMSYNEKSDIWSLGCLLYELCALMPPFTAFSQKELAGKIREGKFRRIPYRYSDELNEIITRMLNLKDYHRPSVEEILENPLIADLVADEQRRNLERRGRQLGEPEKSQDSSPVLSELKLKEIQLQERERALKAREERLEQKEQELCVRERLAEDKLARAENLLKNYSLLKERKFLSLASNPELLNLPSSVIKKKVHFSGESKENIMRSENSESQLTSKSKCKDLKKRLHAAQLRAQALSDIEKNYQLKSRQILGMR

HT-29 = experiment: Growth inhibition of human HT-29 cells after 48 hrs by MTT assay; format: functional
A2780 [4] = experiment: Growth inhibition of human A2780 cells after 48 hrs by MTT assay; format: functional
HeLa = experiment: Growth inhibition of human HeLa cells after 48 hrs by MTT assay; format: functional
MIA PaCa-2 = experiment: Growth inhibition of human MIA PaCa-2 cells after 48 hrs by MTT assay; format: functional
A2780 [5] = experiment: Induction of apoptosis in human A2780 cells assessed as necrotic cells at 0.5 uM after 24 hrs by Annexin V-FITC/PI staining based flow cytometric analysis (reference value: 3.6%); format: functional
Summary of the method: (§2)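 A2780 cells cultured 24 h in medium alone or with varying inhibitor concentrations, then stained with FITC-annexin V/PI per kit protocol and analysed by flow cytometry. Run in triplicate and repeated at least twice; significance by one-way ANOVA, p < 0.01.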

A2780 [6] = experiment: Induction of apoptosis in human A2780 cells assessed as viable cells at 1 uM after 24 hrs by Annexin V-FITC/PI staining based flow cytometric analysis (reference value: 92%); format: functional; details: read-out: Activity; summary of the method: as §2
A2780 [7] = experiment: Induction of apoptosis in human A2780 cells assessed as late apoptotic cells at 1 uM after 24 hrs by Annexin V-FITC/PI staining based flow cytometric analysis (reference value: 2.8%); format: functional; summary of the method: as §2
A2780 [8] = experiment: Induction of apoptosis in human A2780 cells assessed as necrotic cells at 1 uM after 24 hrs by Annexin V-FITC/PI staining based flow cytometric analysis (reference value: 3.6%); format: functional; summary of the method: as §2
A2780 [9] = experiment: Induction of apoptosis in human A2780 cells assessed as viable cells at 2 uM after 24 hrs by Annexin V-FITC/PI staining based flow cytometric analysis (reference value: 92%); format: functional; details: read-out: Activity; summary of the method: as §2
A2780 [10] = experiment: Induction of apoptosis in human A2780 cells assessed as early apoptotic cells at 2 uM after 24 hrs by Annexin V-FITC/PI staining based flow cytometric analysis (reference value: 1.6%); format: functional; summary of the method: as §2
A2780 [11] = experiment: Induction of cell cycle arrest in human A2780 cells assessed as accumulation at pre-G1 phase at 1 uM after 24 hrs by propidium iodide staining based flow cytometric analysis (reference value: 1.2%); format: functional
A2780 [12] = experiment: Induction of cell cycle arrest in human A2780 cells assessed as accumulation at G1/G0 phase at 1 uM after 24 hrs by propidium iodide staining based flow cytometric analysis (reference value: 56.7%); format: functional
Summary of the method: (§3)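 4 × 10⁵ A2780 cells cultured 24 h in medium alone or with varying inhibitor concentrations, harvested into hypotonic fluorochrome solution (0.1% sodium citrate, 0.1% Triton X-100, propidium iodide, 100 ug/ml RNase A), and DNA content analysed by flow cytometry. Representative of three independent experiments.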

A2780 [13] = experiment: Induction of cell cycle arrest in human A2780 cells assessed as accumulation at G1/G0 phase at 2 uM after 24 hrs by propidium iodide staining based flow cytometric analysis (reference value: 56.7%); format: functional; summary of the method: as §3
A2780 [14] = experiment: Induction of cell cycle arrest in human A2780 cells assessed as accumulation at G2/M phase at 2 uM after 24 hrs by propidium iodide staining based flow cytometric analysis (reference value: 21.6%); format: functional; summary of the method: as §3
[15] = biological target: Cyclin-dependent kinase 9 (Homo sapiens) (UniProt P50750); experiment: Inhibition of CDK9 in human A2780 cells assessed as reduction in RNAP2 phosphorylation at ser5 residues after 24 hrs by Western blot analysis; format: cell-based; details: dose 0.5-5 µM
Cyclin-dependent kinase 9 (Homo sapiens), sequence (P50750 whole entry): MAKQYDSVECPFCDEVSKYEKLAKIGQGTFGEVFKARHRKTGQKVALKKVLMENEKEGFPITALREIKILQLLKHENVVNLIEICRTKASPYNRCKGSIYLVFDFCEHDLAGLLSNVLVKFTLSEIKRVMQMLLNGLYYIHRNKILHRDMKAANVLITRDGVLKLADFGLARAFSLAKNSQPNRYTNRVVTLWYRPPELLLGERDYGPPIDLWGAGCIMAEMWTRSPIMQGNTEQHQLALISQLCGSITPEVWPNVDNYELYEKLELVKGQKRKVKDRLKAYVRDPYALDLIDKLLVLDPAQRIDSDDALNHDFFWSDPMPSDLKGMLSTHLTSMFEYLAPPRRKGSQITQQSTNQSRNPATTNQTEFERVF

A2780 [16] = experiment: Induction of apoptosis in human A2780 cells assessed as reduction in Mcl-1 protein expression at 5 uM after 6 to 12 hrs by Western blot analysis; format: functional, cell-based; details: time 6-12 hrs
Summary of the method: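 A2780 cells treated for 6 or 12 h, then lysates analysed by Western blotting.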

A2780 [17] = experiment: Induction of apoptosis in human A2780 cells assessed as reduction in Mcl-1 protein expression after 24 hrs by Western blot analysis; format: functional, cell-based; details: dose 0.5-5 µM
Summary of the method: (§4)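 A2780 cells treated for 24 h over a concentration series, then lysates analysed by Western blotting.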

A2780 [18] = experiment: Induction of apoptosis in human A2780 cells assessed as increase in p21 protein expression at 0.5 to 5 uM after 24 hrs by Western blot analysis; format: functional, cell-based; details: dose 0.5-5 µM; summary of the method: as §4
HCT-116 = experiment: Induction of apoptosis in human HCT-116 cells assessed as reduction in XIAP protein expression after 24 hrs by Western blot analysis; format: functional, cell-based; details: dose 0.5-5 µM

Ki (CDK2/Cyclin A2): 1.25 µM | Ratio Ki (Homo sapiens): 125 | Ki [1]: 0.546 µM | inhibition [2]: Active | inhibition [3]: Active | GI50 (HT-29): 2.1 µM | GI50 (A2780 [4]): 0.64 µM | GI50 (HeLa): 0.8 µM | GI50 (MIA PaCa-2): 1.07 µM | inhibition [15]: Dose-Dependent Effect
SMILES: CNc1nc(C)c(-c2nc(Nc3cccc(N4CCN5CCC4CC5)c3)ncc2C)s1
Activity (A2780 [5]): 1.9% | viability at 1 µM (A2780 [6]): 74.4% | Activity (A2780 [7]): 13.1% | Activity (A2780 [8]): 3% | viability at 2 µM (A2780 [9]): 67.9% | Activity (A2780 [10]): 14.4% | Activity (A2780 [11]): 6.5% | Activity (A2780 [12]): 50.5% | Activity (A2780 [13]): 24.3% | Activity (A2780 [14]): 56.5% | Activity (A2780 [16]): Active | Activity (A2780 [17]): Dose-Dependent Effect | Activity (A2780 [18]): Active | Activity (HCT-116): Dose-Dependent Effect
